The results in this text go back to ChEMBL document CHEMBL1649225, “Artemisone and artemiside control acute and reactivated toxoplasmosis in a murine model” (Antimicrob Agents Chemother, 2009).

One data set relates to HFF. As to the kind of experiment: Cytotoxicity against HFF. It is filed as cell-based. The following applies: human.
In data set [1] the test system is Toxoplasma gondii. Description: Antiparasitic activity against Toxoplasma gondii RH infected in human foreskin fibroblasts monolayer after 72 hrs by bacterial beta-galactosidase reporter gene assay. It is filed as functional, organism-based. The essentials: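 RH clone 2F expressing bacterial β-galactosidase, grown as tachyzoites in HFF monolayers in DMEM with 10% FBS. Compounds from DMSO stocks stored at −80°C in single-use aliquots. Tested at 0.010–1.0 μM for 72 h at 37°C. Medium then removed and β-galactosidase activity read at 570 nm.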
For orientation: A reporter such as luciferase makes a cellular process visible.

Data set [2] is described as follows: Partition coefficient, log P of the compound. It is filed as physicochemical. The following applies: octanol/water.
For data set [3], the system named is Toxoplasma gondii. Description: Antiparasitic activity against Toxoplasma gondii PRU-Luc-GFP type 2 infected in CD1 mouse acute toxoplasmosis model assessed as mouse survival at 10 mg/kg, sc administered once daily for 8 days measured after 25 days post-infection. It is filed as functional. The conditions noted are these: PRU-Luc-GFP type 2, sc, route subcutaneous. The essentials:
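Female CD1 outbred mice, 8–10 weeks old, infected i.p. with 10⁶ PRU-Luc-GFP type II tachyzoites in 0.2 ml PBS. Compounds given s.c. at 10 mg/kg daily for 8 days. Survival followed for 25 days; three experiments combined, n = 3 or 4 per group.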

The subject of data set [4] is Toxoplasma gondii. As to the kind of experiment: Antiparasitic activity against Toxoplasma gondii PRU-Luc-GFP type 2 infected in CD1 mouse acute toxoplasmosis model assessed as decrease in parasite burden at 10 mg/kg, sc administered once daily for 8 days measured after 25 days post-infection by luciferase reporter gene based assay. It is filed as functional, organism-based. Details: dose 10 mg/kg. The essentials: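 Female CD1 mice, 8–10 weeks old, infected i.p. with 10⁶ PRU-Luc-GFP tachyzoites. Dosed s.c. at 10 mg/kg daily for 8 days. Imaged every 2 days over 25 days under mild isoflurane anesthesia after i.p. firefly luciferin D at […]. Output in relative light units as a relative index of infection severity. Four repeats, n = 3 or 4 per group; one representative experiment shown.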

The test system of data set [5] is Toxoplasma gondii. As to the kind of experiment: Antiparasitic activity against Toxoplasma gondii PRU-Luc-GFP type 2 infected in 400 mg/kg sulfadiazine-pretreated INFgamma-deficient C57BL/6 mouse reactivated toxoplasmosis model assessed as mouse survival at 10 mg/kg, sc at once daily for 8 days administered 2 days after sulfadiazine discontinuation. It is filed as functional. In outline: (§1)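 Female IFN-γ−/− mice on C57BL/6 background, 8–10 weeks old, kept specific pathogen-free. Infected orally with 20 PRU-Luc-GFP tissue cysts taken from brains of chronically infected wild-type mice. Sulfadiazine in drinking water for 3 weeks from day 2. Compounds given s.c. at 10 mg/kg daily for 8 days, starting 2 days after sulfadiazine stopped. Survival monitored; three experiments combined, n = 3–5 per group.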

For data set [6], the system named is Toxoplasma gondii. As to the kind of experiment: Antiparasitic activity against Toxoplasma gondii PRU-Luc-GFP type 2 infected in 400 mg/kg sulfadiazine-pretreated INFgamma-deficient C57BL/6 mouse reactivated toxoplasmosis model assessed as mouse survival at 10 mg/kg, sc at once daily for 8 days administered 2 days after sulfadiazine discontinuation measured on day 18 post infection after compound withdrawal. It is filed as functional, organism-based. The essentials: as §1

In data set [7] the test system is Toxoplasma gondii. As to the kind of experiment: Antiparasitic activity against Toxoplasma gondii PRU-Luc-GFP type 2 infected in 400 mg/kg sulfadiazine-pretreated INFgamma-deficient C57BL/6 mouse reactivated toxoplasmosis model assessed as mouse survival at 10 mg/kg, sc at once daily for 8 days administered 2 days after sulfadiazine discontinuation measured on day 25 post infection after compound withdrawal. It is filed as functional, organism-based. The essentials: as §1

In data set [8] the test system is Toxoplasma gondii. Description: Antiparasitic activity against Toxoplasma gondii PRU-Luc-GFP type 2 infected in CD1 mouse acute toxoplasmosis model assessed as decrease in parasite-induced cyst formation in mouse brain at 10 mg/kg, sc administered once daily for 8 days measured after 25 days post-infection by luciferase reporter gene based assay. It is filed as functional, organism-based. On the set-up: dose 10 mg/kg. In outline: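 Female CD1 mice, 8–10 weeks old, infected i.p. with 10⁶ PRU-Luc-GFP tachyzoites and dosed s.c. at 10 mg/kg daily for 8 days. At 25 days post-infection, brains were homogenized in 1.0 ml PBS, pH 7.2. Cysts counted by bright-field or phase-contrast microscopy at ×40 in four 20-μl aliquots and total cysts per brain estimated. Three experiments combined, n = 2 per group.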

Data set [9] can be described thus: Partition coefficient, log P of the compound at pH 2. It is filed as physicochemical. The following applies: octanol/water.

Molecules are shown by their SMILES. Active and inactive are the calls of the source. The calls are words filed in the database; no cut-off is given here.

Usually EC50 stands for the concentration at which the effect is half-maximal. Read a high EC50 as weaker potency. In general, EC90 refers to the concentration at which the effect reaches the 90% level. By logP is commonly meant the decadic logarithm of the partition coefficient of the neutral form, usually between octanol and water. Regarding `C[C@H]1[C@H](NS(N)(=O)=O)O[C@@H]2O[C@@]3(C)CC[C@H]4[C@H](C)CC[C@@H]1[C@@]24OO3`, the Activity result with HFF is on record as “Non-toxic”. In addition, in the data set with Toxoplasma gondii [1], the EC50 amounted to 0.158 µM and it took 0.235 µM to reach the 90% level (EC90). In data set [2], the logP was determined as 3.36.

With `C[C@@H]1CC[C@H]2[C@@H](C)C(c3ccc(F)cc3)O[C@@H]3O[C@@]4(C)CC[C@@H]1[C@]32OO4` (some centres not stated), the Activity entry in the data set on HFF is reported as “Non-toxic”. In the data set on Toxoplasma gondii [1], this compound returned an EC50 of 0.182 µM and an EC90 of 0.271 µM. In data set [2], the logP is 5.18.

Take `C[C@H]1[C@H](N2CCN(Cc3ccccc3)CC2)O[C@@H]2O[C@@]3(C)CC[C@H]4[C@H](C)CC[C@@H]1[C@@]24OO3`: the Activity result in the data set on HFF was “Non-toxic”. Also, in the data set on Toxoplasma gondii [1], the EC50 turned out to be 0.213 µM and the 90% effect level (EC90) was put at 0.339 µM. The compound also showed a lipophilicity (logP) in data set [2] of 5.62.

Consider `C[C@H]1[C@H](N2CCN(c3ncccn3)CC2)O[C@@H]2O[C@@]3(C)CC[C@H]4[C@H](C)CC[C@@H]1[C@@]24OO3`, for which the Activity entry with HFF is listed as “Non-toxic”. Besides, in the data set on Toxoplasma gondii [1], a half-maximal response (EC50) required 0.156 µM and it took 0.263 µM to reach the 90% level (EC90). Moreover, in [2], the lipophilicity (logP) was determined as 4.78.

For the compound `C[C@H]1[C@H](N2CCS(=O)(=O)CC2)O[C@@H]2O[C@@]3(C)CC[C@H]4[C@H](C)CC[C@@H]1[C@@]24OO3` [ARTEMIFONE], in the data set on Toxoplasma gondii [3], the survival at 10 mg/kg was 50%. Besides, the Activity result in the data set on HFF is “Non-toxic”. For the same compound, in the data set on Toxoplasma gondii [1], the half-maximal effective concentration (EC50) is 0.12 µM and the EC90 was found to be 0.176 µM. Besides, in the data set with Toxoplasma gondii [4], the result was Active. Moreover, the Survival in the data set on Toxoplasma gondii [5] was 60%. Further, the outcome in the data set with Toxoplasma gondii [6] was inactive. For the same compound, the outcome with Toxoplasma gondii [7] was inactive. The logP in data set [2] worked out at 2.49.

In the case of `C[C@H]1[C@H](N2CCSCC2)O[C@@H]2O[C@@]3(C)CC[C@H]4[C@H](C)CC[C@@H]1[C@@]24OO3` [ARTEMISIDE], the survival at 10 mg/kg in the data set with Toxoplasma gondii [3] was determined as 60%. Moreover, in the data set with HFF, the Activity result is reported as “Non-toxic”. In addition, the midpoint of the response with Toxoplasma gondii [1], the EC50, lay at 0.108 µM. This compound registered a concentration for an effect of 90% (EC90) with Toxoplasma gondii [1] of 0.167 µM. The outcome with Toxoplasma gondii [4] and with Toxoplasma gondii [8] was Active. In the data set on Toxoplasma gondii [5], the Survival is 80%. The outcome with Toxoplasma gondii [6] and in the data set on Toxoplasma gondii [7] was inactive. This compound also registered a lipophilicity (logP) in data set [2] of 4.97.

On to `C[C@@H]1CC[C@H]2[C@@H](C)C(=O)O[C@@H]3O[C@@]4(C)CC[C@@H]1[C@]32OO4` [ARTEMISININ], for which the result in the data set with Toxoplasma gondii [4] and in the data set on Toxoplasma gondii [8] was inactive. The lipophilicity (logP) in data set [2] amounted to 2.94.

In the case of `C[C@H]1[C@H](OC(=O)CCC(=O)O)O[C@@H]2O[C@@]3(C)CC[C@H]4[C@H](C)CC[C@@H]1[C@@]24OO3` [ARTESUNATE], the Activity entry with HFF is “Non-toxic”. In the data set with Toxoplasma gondii [1], the EC50 amounted to 0.213 µM and the EC90 was determined as 0.368 µM. The same compound gave a log partition coefficient (logP) in data set [9] of 2.77.
